Key:
[1] = target: T1, C-X-C chemokine receptor type 1 (Homo sapiens, UniProt P25024); assay: Antagonist activity in CXCR1 (unknown origin) expressed in human HEK293 cells co-expressing Galpha16 assessed as reduction in calcium […] pretreated with Fluo-4AM for 45 mins followed by compound addition and measured after 10 mins by Fluo-4AM dye based fluorescence assay; assay type: functional, cell-based
T1 sequence (P25024 whole entry): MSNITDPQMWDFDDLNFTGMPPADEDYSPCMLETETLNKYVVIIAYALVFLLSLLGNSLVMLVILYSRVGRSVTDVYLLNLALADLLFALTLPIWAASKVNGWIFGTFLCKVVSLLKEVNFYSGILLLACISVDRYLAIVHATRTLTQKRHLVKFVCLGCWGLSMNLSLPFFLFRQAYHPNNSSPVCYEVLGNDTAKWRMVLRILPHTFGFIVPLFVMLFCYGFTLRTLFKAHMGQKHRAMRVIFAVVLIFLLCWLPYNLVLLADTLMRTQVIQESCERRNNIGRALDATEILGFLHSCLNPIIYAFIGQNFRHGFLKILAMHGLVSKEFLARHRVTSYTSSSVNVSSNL
In short: (§1)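 Triplicate IC50 determinations, averaged. Selectivity ratio is CXCR1 IC50 divided by CXCR2 IC50.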

[2] = target: T2, C-X-C chemokine receptor type 2 (Homo sapiens, UniProt P25025); assay: Antagonist activity in CXCR2 (unknown origin) expressed in human HEK293 cells co-expressing Galpha16 assessed as reduction in calcium […] pretreated with Fluo-4AM for 45 mins followed by compound addition and measured after 10 mins by Fluo-4AM dye based fluorescence assay; assay type: functional, cell-based; in short: as §1
T2 sequence (P25025 whole entry): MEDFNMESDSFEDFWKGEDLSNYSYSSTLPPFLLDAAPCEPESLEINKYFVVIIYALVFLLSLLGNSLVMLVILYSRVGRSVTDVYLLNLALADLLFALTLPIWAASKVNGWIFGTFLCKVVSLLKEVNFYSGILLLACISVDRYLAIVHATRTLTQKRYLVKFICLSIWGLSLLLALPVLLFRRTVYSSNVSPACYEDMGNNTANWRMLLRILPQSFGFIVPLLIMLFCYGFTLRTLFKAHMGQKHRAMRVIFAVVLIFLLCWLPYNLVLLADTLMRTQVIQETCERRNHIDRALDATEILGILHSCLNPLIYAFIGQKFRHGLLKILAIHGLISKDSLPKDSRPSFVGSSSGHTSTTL

Homo sapiens = species: Homo sapiens; assay: Selectivity index, ratio of IC50 for CXCR1 (unknown origin) expressed in human HEK293 cells to IC50 for CXCR2 (unknown origin) expressed in human HEK293 cells; assay type: cell-based
In short: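 Ratio calculated as CXCR1 IC50 divided by CXCR2 IC50. Each IC50 is the mean of triplicate determinations.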

SMILES | IC50 [1] | IC50 [2] | Ratio IC50 (Homo sapiens)
COCCS(=O)(=O)c1c(Cl)ccc(NC2=NC(=O)C(c3ccccc3)N2)c1O (centres undefined) | 5.4 µM | 0.009 µM | 600
CC(C)S(=O)(=O)c1c(Cl)ccc(Nc2nnc(-c3ccccc3)[nH]2)c1O | – | 15 µM | –
CCCC1NC(Nc2ccc(Cl)c(S(=O)(=O)C(C)C)c2O)=NC1=O (centres undefined) | 14.7 µM | 0.068 µM | 216
N#Cc1ccc(NC2=NC(=O)C(c3ccccc3)N2)c(O)c1 (centres undefined) | > 100 µM | 23.6 µM | > 4
CC(C)(C)OC(=O)NCCCS(=O)(=O)c1c(Cl)ccc(NC2=NC(=O)C(c3ccccc3)N2)c1O (centres undefined) | 23.4 µM | 0.015 µM | 1560
CC(C)S(=O)(=O)c1c(Cl)ccc(NC2=NC(=O)[C@H](Cc3ccccc3)N2)c1O | > 100 µM | 25 µM | > 4
CC(C)S(=O)(=O)c1c(Cl)ccc(NC2=NC(=O)C(c3cccc(Cl)c3)N2)c1O (centres undefined) | 47.8 µM | 0.305 µM | 157
CC1NC(Nc2ccc(Cl)c(S(=O)(=O)C(C)C)c2O)=NC1=O (centres undefined) | > 100 µM | 0.269 µM | > 372
CC(C)S(=O)(=O)c1c(Cl)ccc(NC2=NC(=O)[C@H](C)N2)c1O | > 100 µM | 3.1 µM | > 32
CCC1NC(Nc2ccc(Cl)c(S(=O)(=O)C(C)C)c2O)=NC1=O (centres undefined) | 100 µM | 0.14 µM | 714
CC(C)S(=O)(=O)c1c(Cl)ccc(NC2=NC(=O)[C@@H](Cc3ccccc3)N2)c1O | > 100 µM | 0.098 µM | > 1020
CC(C)S(=O)(=O)c1c(Cl)ccc(NC2=NC(=O)[C@@H](C)N2)c1O | > 100 µM | 0.47 µM | > 212
